Laboratory results: ChEMBL document CHEMBL4304834, “3-Amino-chromanes and Tetrahydroquinolines as Selective 5-HT2B, 5-HT7, or σ1 Receptor Ligands” (ACS Med Chem Lett, 2019)

Tests used:
[1] = Selectivity index, ratio of Ki for rat brain PBR receptor to Ki for human recombinant sigma1 receptor
Outline: (§1)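 Both Ki values in each ratio come from NIMH Psychoactive Drug Screening Program radioligand binding. […] Other targets were given full binding curves, measured in triplicate, and Ki was taken from a sigmoidal curve fit. Some values were repeated in duplicate or triplicate independent experiments.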

[2] = biological target: Sodium-dependent noradrenaline transporter (Homo sapiens, UniProt P23975); test: Displacement of [3H]-Nisoxetine from human recombinant NET receptor expressed in stable HEK cells at 10 uM after 90 mins by microbeta scintillation counting method relative to control; format: cell-based
Outline: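 Radioligand binding run by the NIMH Psychoactive Drug Screening Program. […] Otherwise Ki comes from sigmoidal curve fits of triplicate measurements in a single experiment, or is averaged over repeated experiments each run in triplicate.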

Homo sapiens [3] = species: Homo sapiens; test: Selectivity index, ratio of Ki for human recombinant histamine H1 receptor to Ki for human recombinant sigma1 receptor; outline: as §1
661W = test: Cytoprotective activity in mouse 661W cells assessed as inhibition of t-BHP induced oxidative stress by measuring increase in cell viability at 30 uM after 24 hrs by MTT assay (Rvb < 50%); format: functional
Homo sapiens [4] = species: Homo sapiens; test: Selectivity index, ratio of Ki for human recombinant DOR receptor to Ki for human recombinant sigma1 receptor; outline: as §1
[5] = Selectivity index, ratio of Ki for rat brain BZP receptor to Ki for human recombinant sigma1 receptor; outline: as §1
Homo sapiens [6] = species: Homo sapiens; test: Selectivity index, ratio of Ki for human recombinant DAT receptor to Ki for human recombinant sigma1 receptor

Sequence of Sodium-dependent noradrenaline transporter (P23975 whole entry): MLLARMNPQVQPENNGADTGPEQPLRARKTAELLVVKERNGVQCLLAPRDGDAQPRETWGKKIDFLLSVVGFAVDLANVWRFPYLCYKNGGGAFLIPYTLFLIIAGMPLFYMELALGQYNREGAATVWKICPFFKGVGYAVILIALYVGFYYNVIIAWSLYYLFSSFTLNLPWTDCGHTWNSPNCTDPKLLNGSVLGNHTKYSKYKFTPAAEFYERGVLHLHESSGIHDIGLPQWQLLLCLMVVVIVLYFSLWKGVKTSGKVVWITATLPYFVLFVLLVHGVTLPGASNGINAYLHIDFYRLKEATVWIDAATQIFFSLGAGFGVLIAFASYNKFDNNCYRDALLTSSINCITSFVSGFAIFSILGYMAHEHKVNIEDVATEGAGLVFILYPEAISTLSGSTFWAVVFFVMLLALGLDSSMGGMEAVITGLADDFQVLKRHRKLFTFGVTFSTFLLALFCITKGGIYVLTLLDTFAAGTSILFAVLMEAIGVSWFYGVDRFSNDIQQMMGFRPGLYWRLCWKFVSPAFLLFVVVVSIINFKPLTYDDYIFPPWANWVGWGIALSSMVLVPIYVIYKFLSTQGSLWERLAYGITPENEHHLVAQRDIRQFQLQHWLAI

SMILES: COc1cc(OC)c2c(c1)OC[C@@]1(C)NCC[C@@H]21 (racemic)
- Ratio Ki [1]: > 20
- inhibition [2]: < 50%
- Ratio Ki (Homo sapiens [3]): > 20
- Activity (661W): >80%
- Ratio Ki (Homo sapiens [4]): > 20
- Ratio Ki [5]: > 20
- Ratio Ki (Homo sapiens [6]): > 20
